# AF4-AF9 inh – inhibitors of AF4 peptide binding to AF9, primary screen, biochemical, AlphaScreen, biotin-AF4 peptide, FLAG-AF9, single point. inhibition, % at 10 µM. 350,000 compounds, 0.47% hits;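 active = every replicate reaching a set inhibition limit, whatever the replicate mean, cut at about 25% in these data; inconclusive = mean inhibition reaches that limit but some replicates miss it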;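 note: 0% = plate neutral control median and 100% = total signal loss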
# Target sequence (P42568 whole entry, looked up): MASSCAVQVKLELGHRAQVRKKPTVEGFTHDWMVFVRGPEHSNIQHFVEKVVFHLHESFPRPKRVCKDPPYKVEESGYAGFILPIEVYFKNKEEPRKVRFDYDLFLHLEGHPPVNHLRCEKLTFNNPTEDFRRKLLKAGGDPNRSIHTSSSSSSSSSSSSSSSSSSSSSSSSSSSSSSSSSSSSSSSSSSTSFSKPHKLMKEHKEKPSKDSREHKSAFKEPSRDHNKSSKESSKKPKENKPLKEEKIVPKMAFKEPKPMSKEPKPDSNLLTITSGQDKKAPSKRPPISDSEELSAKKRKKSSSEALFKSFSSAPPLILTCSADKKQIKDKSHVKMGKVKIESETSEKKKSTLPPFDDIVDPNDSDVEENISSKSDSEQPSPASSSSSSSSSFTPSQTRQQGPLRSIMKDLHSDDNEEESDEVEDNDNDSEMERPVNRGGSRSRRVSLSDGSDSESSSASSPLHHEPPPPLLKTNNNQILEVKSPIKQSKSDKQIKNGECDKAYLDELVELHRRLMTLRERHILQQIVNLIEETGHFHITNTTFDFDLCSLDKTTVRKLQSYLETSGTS
# Cneo AK release – Cryptococcus neoformans cell lysis inducers, primary screen, AK release luminescence, single concentration; C. neoformans lysis, adenylate kinase release luminescence, 4 h; normalised: neutral wells 0, clomiphene wells 100; lysis activity, % at 15 µM; 360,000 compounds, 0.2% hits;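 active = mean lysis activity across replicates of at least 80%, whatever share of replicates individually reach that level; inactive = mean lysis activity below 80%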
#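 Material – log-phase Cryptococcus neoformans yeast cells · Input – 5 × 10^6 yeast cells/mL · Medium – fresh YPD growth medium · Doses – single compound concentration per well · Timing – static 4 h at 37 °C with compound, 1 h detection · Detection – adenylate kinase release luminescence · Read-out – signal increase indicating cell lysis · Control set – Clomiphene as positive lysis control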
# S100A4 inh HTS – inhibitors of S100A4-myosin IIA peptide binding, primary screen, biochemical, fluorescence polarization, TAMRA-MyoIIA peptide. inhibition, % at 10.7 µM. 360,000 compounds, 0.14% hits. Protein S100-A4 (Homo sapiens), P26447;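 active = mean inhibition of at least 70% across replicates, with every replicate also reaching that level; inconclusive = mean inhibition reaches 70% but some replicates fall short; inactive = mean inhibition below 70%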
# Target sequence (P26447 whole entry, looked up): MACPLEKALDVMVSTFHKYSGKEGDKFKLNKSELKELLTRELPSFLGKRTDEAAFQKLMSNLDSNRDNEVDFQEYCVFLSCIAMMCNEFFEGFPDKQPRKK
#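 Test system: S100A4 monomer protein. Medium: HEPES buffer with Ca2+, pH 7.2. Reagent: fluorescent myosin IIA peptide, 5 nM. Compound dosing: single-point compound testing. Timing: 5 min between mix addition and reading. Benchmarks: DMSO neutral and TFP positive wells.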
# PfHsp90 set2 – growth inhibition of PfHsp90-expressing yeast, primary screen, antimalarial PfHsp90 inhibitor project, S. cerevisiae, BacTiter-Glo luminescence, single point, set 2 | BacTiter-Glo ATP, 48 h; yeast lacking PDR1 and PDR3 efflux regulators | inhibition, % at 9.4 µM | 310,000 compounds, 0.32% hits | AID 504621, 2011;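 active = every replicate shows inhibition above about 80%, whatever the replicate mean, limit read from the data; inconclusive = mean inhibition reaches the set limit but some replicate falls short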;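 note: 0% = DMSO neutral controls and 100% = 20 µM radicicol positive controls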
# rRNA inh HTS – reduced GFP signal of wild-type E. coli, primary screen, bacterial rRNA inhibitor project, GFP/RFP fluorescence, OD600, single point; E. coli WT GFP vs humanized-ribosome RFP mutants, 24 h; active compounds read low; DMSO median 0, no signal -100; GFP signal change (wild-type ribosome), % (test concentration not listed); 350,000 compounds, 1.6% hits; AID 720706, 2013;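 active = significant combined selectivity score with lowered wild-type GFP, culture density cut under 30%, mutant RFP and density less affected; inactive = any of these conditions unmet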
# DENV2 CPE – inhibitors of DENV2 cytopathic effect, primary screen, cell-based, plate reader, single concentration | DENV2-infected cells, cytopathic effect rescue | CPE inhibition, % at 9.99 µM | 350,000 compounds, 1.7% hits | AID 651640, 2012; in the data active = CPE inhibition above about 20%, passing the limit was not always enough; inconclusive = no clear call, values can overlap the other calls; tested in BHK-21 cells;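 note: 0% = median of neutral control wells and 100% = median of positive control wells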
# Active calls of the source: *; ? = inconclusive; . = no result given; ! = not confirmed by another sample. Shown are actives, neighbours in structure and some others; about 3.2% of the full set was active somewhere.
SMILES,AF4-AF9 inh,Cneo AK release,S100A4 inh HTS,PfHsp90 set2,rRNA inh HTS,DENV2 CPE
O=C(c1cc(COc2ccc(F)cc2F)on1)N1CCCC(c2ccccc2)C1 (configuration not stated),-1.5,.,5.6,.,-22.4*,-6.3
COc1ccc(NC(=O)Nc2ccc3c(c2)C(=O)N([C@@H](C)CO)C[C@@H](C)[C@@H](CN(C)Cc2ccc4c(c2)OCO4)OCCCC[C@H](C)O3)cc1,3.8,52.0,-2.8,.,2.3,-7.0
Cc1ccc([C@@H]2CC=C(C(=O)O)[C@H](c3ccccc3F)N2S(=O)(=O)c2ccc(C)cc2)cc1,5.2,6.2,-0.8,-3.7,-7.6,-6.4
CCc1sc(N2[C@H](C#N)[C@@H](c3ccccc3-c3ccc(F)cc3)[C@@H]2CO)nc1C,-1.6,.,-7.1,.,-2.6,11.7
C#CCOCCOCCOCCNc1nc(N2CCN(C(=O)[C@H](CCCCN)n3cc(CN)nn3)CC2)nc(N2CCN(C(=O)[C@H](CCCCN)n3cc([C@@H](N)[C@H](C)CC)nn3)CC2)n1,64.2*,0.3,-7.8,9.0,10.4,16.1
CCCC(=O)Nc1ccc2c(c1)C(=O)N(C)[C@H]1CC[C@@H](CC(=O)NCCc3ccccc3)O[C@@H]1CO2,-1.5,.,.,.,2.9,.
C/C=C(/C)C(=O)Nc1cccc(C2=NOC3(C2)C[C@H](C(N)=O)N(C(=O)c2ccccc2)C3)c1 (some centres not stated),3.7,2.9,-1.0,-12.6,2.7,15.4
CNC[C@@H]1Oc2ccc(NS(=O)(=O)c3ccc(Cl)cc3)cc2C(=O)N([C@H](C)CO)C[C@@H]1C,-1.0,0.7,-6.4,0.9,-2.1,39.2*!
COc1cc(O)c(C(CC(=O)N2CCCC(C)C2)c2cc(OC)c(OC)c(OC)c2)c(OC)c1 (configuration not stated),5.0,0.2,-2.3,-0.4,5.9,61.9*
Cc1cccc(-c2ccc3[nH]c4c(c3c2)CCN2C[C@@H]([C@H](C)O)[C@@H](N(C)C(=O)Nc3ccc(F)cc3)C[C@@H]42)c1,12.3,0.6,-10.3,.,-21.8*,-12.1
O=c1oc(CCCO)cc2ccc(C#Cc3ccsc3)cc12,1.6,5.9,5.4,-3.5,-16.0,.
Cc1ccc(CNC(=O)CN2C(=O)NC(C)(c3cccc(Br)c3)C2=O)cc1 (configuration not stated),0.2,-0.6,-4.1,21.9,-28.9*,3.6
CCc1ccc2nc(N(CCCN(C)C)C(=O)c3ccc(S(=O)(=O)N4CCc5ccccc5C4)cc3)sc2c1,0.7,-1.7,2.0,.,-25.1*,0.5
CN(C)C(=O)C[C@H]1CC[C@H]2[C@@H](COC[C@H](O)CN2CC2CCCC2)O1,-15.5,-4.1,1.8,.,0.3,48.0*
CCS(=O)(=O)NCC[C@@H]1CC[C@@H](NC(=O)C2CCC2)[C@H](CO)O1,-0.7,-2.1,3.4,.,-1.1,6.1
CO[C@H]1CN(C)C(=O)c2ccc(NC(=O)c3ccccc3)cc2OC[C@H](C)NC[C@H]1C,-2.6,-2.3,12.7,.,1.4,-4.3
CCCCOC(=O)C1CN(c2ccccc2)N=C1C(=O)OCC (configuration not stated),.,.,.,0.4,.,.
COc1ccc(CCNC(=O)CSC2=NS(=O)(=O)c3ccccc3N2)cc1OC,-9.2,-4.0,-8.4,7.9,3.0,81.7*
COc1ccc(-c2cnc3c(c2)C(=O)N([C@@H](C)CO)C[C@@H](C)[C@@H](CN(C)Cc2ccc(C(=O)O)cc2)O3)cc1,-3.3,.,-19.6,.,-0.7,1.9
CN1C(=O)[C@H]2[C@@H](/C=C/c3ccccc3)N3C(=O)CN(CCO)C(=O)[C@@]3(Cc3ccccc3)[C@H]2C1=O,-3.9,-0.9,-1.3,9.3,.,9.2
CC12CC3CC(C)(C1)CC(C(=O)NNC(=O)c1ccncc1)(C3)C2,2.6,0.8,-4.5,-3.5,-11.7,0.3
O=C(Nc1cccc(F)c1)N1CC(=O)N2[C@H](CO)[C@H](c3ccc(-c4cccc(F)c4)cc3)[C@@H]2C1,2.2,.,-3.0,.,-40.9,3.3
CC(C)NC(=O)N(C)C[C@@H]1Oc2c(cccc2N(C)C)C(=O)N(C)C[C@H]1C,.,.,.,.,-0.6,.
COc1cc(C(=O)NCC(c2ccco2)N2CCc3ccccc32)cc(OC)c1OC (configuration not stated),7.5,.,31.0,-27.6,-8.4,92.0*
CCC(=O)N1C[C@H](C)[C@H](OC)CN(C)C(=O)c2cc(NC(=O)COC)ccc2OC[C@H]1C,-3.4,0.3,1.6,.,-2.5,20.7*
SMILES,AF4-AF9 inh,Cneo AK release,S100A4 inh HTS,PfHsp90 set2,rRNA inh HTS,DENV2 CPE
Cc1cccc(S(=O)(=O)N2C[C@@H]3[C@H](c4ccccc42)[C@H](CO)N3Cc2cccnc2)c1,0.3,2.3,-2.3,.,-6.7,-8.4
CN1C(=O)c2cc(NC(=O)c3ccc(C(F)(F)F)cc3)ccc2OC[C@H]2O[C@H](CC(=O)NC3Cc4ccccc4C3)CC[C@@H]21,2.3,-0.6,-9.3,.,-1.4,-3.9
CCc1nc(N2CCCCC2C(=O)O)c2oc3ccccc3c2n1 (configuration not stated),-9.4,.,0.8,-16.0,-4.7,-2.7
OC(CNCCC1C=Nc2ccccc21)Cn1c2ccc(Cl)cc2c2cc(Cl)ccc21 (configuration not stated),.,-0.5,.,105.3*,.,.
O=S(=O)(NCCC1=CCCCC1)c1ccccc1Br,-1.5,-6.8,1.0,.,-23.2,1.4
O=C(CN1CCOCC1)N[C@@H]1CC[C@H](CCn2cc(C3CCCCC3)nn2)O[C@@H]1CO,1.7,-1.7,10.5,.,1.3,1.0
O=C(C[C@@H]1C[C@@H]2c3cc(NC(=O)Nc4ccccc4F)ccc3O[C@@H]2[C@H](CO)O1)NC1CCCC1,-15.4,0.5,4.9,.,-3.9,49.2*
COc1ccccc1NC(=O)N[C@@H]1CC[C@@H](CC(=O)N[C@H](C)c2ccccc2)O[C@@H]1CO,-0.4,-2.8,-0.8,.,1.1,4.0
c1ccc(CNc2nc(-c3cccnc3)nc3ccccc23)cc1,2.0,15.8,-26.6,-1.3,-63.7,3.6
N#Cc1ccc(C(=O)NCC(c2ccco2)N2CCCC2)cc1 (configuration not stated),.,-1.6,.,8.4,.,.
C[C@H](CO)N1C[C@H](C)[C@H](CN(C)Cc2ccccc2)Oc2ccc(NS(=O)(=O)c3ccc(Cl)cc3)cc2CC1=O,4.2,-4.9,-0.8,.,-9.1,27.7*
CS(=O)(=O)NCCSCc1ccc(Cl)cc1,.,2.0,.,.,.,.
CNC(=O)c1ccc(-c2cc3onc(-c4ccccc4)c3c(=O)n2C)cc1,0.2,0.2,-11.5,.,-27.8*,-13.5

# Compound activity as filed in PubChem BioAssay.
